Reference: ChEMBL document CHEMBL1159012, “Anti-aids agents, 6. Salaspermic acid, an anti-HIV principle from Tripterygium wilfordii, and the structure-activity correlation with its related compounds” (J Nat Prod, 1992)
≈ marks a conversion by molar mass, not a printed value. Calls of active or inactive are those of the source. The calls are words filed in the database; no cut-off is given here.

How the values were obtained:
[1] = test system: Human immunodeficiency virus 1; assay: Antiviral activity against HIV 3B infected human H9 cells assessed as inhibition of p24 antigen release; type: functional; settings: Human immunodeficiency virus 1, 3B, read-out: ED50 (the source's name)
Summary of the method: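 H9 lymphocytes (3.5×10^6 cells/ml) exposed to HIV-1 HTLV-IIIB at 0.01-0.1 TCID50/cell for 1 h at 37°, then washed and resuspended at 4×10^5 cells/ml. Mixed with an equal volume of compound diluted in medium and cultured 3 days at 37°. Virus released into the medium measured by p24 antigen capture. EC50 read graphically from a plot of % inhibition versus concentration.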

H9 = assay: Cytotoxicity against human H9 cells; type: cell-based
Summary of the method: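 Uninfected H9 lymphocytes were handled in parallel with the infected cultures: 1 h mock exposure at 37°, washing, resuspension at 4×10^5 cells/ml, and 3 days at 37° with an equal volume of compound diluted in medium. Cell density was counted with a Coulter counter. IC50 was read graphically from a plot of % inhibition versus concentration.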

[2] = biological target: T1, Human immunodeficiency virus type 1 reverse transcriptase (Human immunodeficiency virus 1, UniProt Q72547); assay: Inhibition of HIV1 recombinant reverse transcriptase expressed in Escherichia coli using poly(dC)-oligo(dG) template
[3] = biological target: Human immunodeficiency virus type 1 reverse transcriptase (Human immunodeficiency virus 1) (UniProt Q72547); assay: Inhibition of DNA polymerase activity of HIV1 recombinant reverse transcriptase
Summary of the method: (§1)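 Reverse transcriptase purified from E. coli expressing it: HIV-1 from JM109 carrying pKRT2, HIV-2 from a strain bearing pASRT2. HIV-2 enzyme was run with poly(rC)·oligo(dG). EC50 values were reported.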

[4] = biological target: T1, Human immunodeficiency virus type 1 reverse transcriptase; assay: Inhibition of HIV1 recombinant reverse transcriptase expressed in Escherichia coli using poly(rG)-oligo(dC) template
[5] = biological target: Human immunodeficiency virus type 1 reverse transcriptase (Human immunodeficiency virus 1) (UniProt Q72547); assay: Inhibition of RNAse activity of HIV1 recombinant reverse transcriptase using poly(dT).[3H]poly(rA) template at 100 ug/ml
Summary of the method: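 The RNase H activity of purified HIV-1 reverse transcriptase, expressed in E. coli JM109/pKRT2, was assayed with poly(dT)·[3H]poly(rA) as substrate. Compound was tested at 100 µg/ml.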

[6] = biological target: T1, Human immunodeficiency virus type 1 reverse transcriptase; assay: Inhibition of HIV1 recombinant reverse transcriptase expressed in Escherichia coli using poly(rU)-oligo(dA) template
[7] = biological target: Human immunodeficiency virus type 1 reverse transcriptase (Human immunodeficiency virus 1) (UniProt Q72547); assay: Inhibition of HIV1 recombinant reverse transcriptase expressed in Escherichia coli using poly(rU)-oligo(dA) template at 100 ug/ml
[8] = biological target: T1, Human immunodeficiency virus type 1 reverse transcriptase; assay: Inhibition of HIV1 recombinant reverse transcriptase expressed in Escherichia coli using poly(rA)-oligo(dT) template
[9] = biological target: T1, Human immunodeficiency virus type 1 reverse transcriptase; assay: Inhibition of HIV1 recombinant reverse transcriptase expressed in Escherichia coli using poly(rC)-oligo(dG) template
[10] = biological target: Human immunodeficiency virus type 1 reverse transcriptase (Human immunodeficiency virus 1) (UniProt Q72547); assay: Inhibition of HIV1 recombinant reverse transcriptase expressed in Escherichia coli using poly(rG)-oligo(dC) template at 100 ug/ml
[11] = Inhibition of HIV2 reverse transcriptase using poly(rC)-oligo(dG) template; set-up: species or system Human immunodeficiency virus 2; summary of the method: as §1

Structure (SMILES) | EC50 [1] [µM] | IC50 (H9) [µM] | other results
C[C@H]1C(=O)CC[C@@H]2[C@]1(C)CC[C@H]1[C@@]2(C)CC[C@@]2(C)[C@@H]3CC(C)(C)CC[C@]3(CO)CC[C@]12C [CANOPHYLLOL] | 4 | 18 | –
C[C@H]1C(=O)CC[C@H]2[C@]3(C)CC[C@@]4(C)[C@@H]5CC(C)(C)C(=O)C[C@]5(C)C(=O)C[C@]4(C)[C@H]3C[C@@H](O)[C@]12C | > 106 | 106 | –
C[C@H]1C(=O)CC[C@@H]2[C@]1(C)CC[C@H]1[C@@]2(C)CC[C@@]2(C)[C@@H]3CC(C)(C)CC[C@]3(OO)CC[C@]12C | 38 | 38 | –
C[C@H]1C(=O)CC[C@@H]2[C@]1(C)CC[C@H]1[C@@]2(C)CC[C@@]2(C)[C@@H]3C[C@](C)(C(=O)O)CC[C@]3(C)CC[C@]12C [MAYTENOIC ACID] | 66 | 44 | –
C[C@H]1C(=O)CC[C@@H]2[C@]1(C)CC[C@H]1[C@@]2(C)CC[C@@]2(C)[C@@H]3CC(C)(C)CC[C@]3(C(=O)O)CC[C@]12C | 15 | 22 | –
C[C@H]1C(=O)CC[C@@H]2[C@]1(C)CC[C@H]1[C@@]2(C)CC[C@@]2(C)[C@@H]3C[C@@](C)(C(=O)O)CC[C@]3(C)CC[C@]12C | 59 | 44 | –
C[C@@H]1[C@@]23CC[C@H]4[C@@](C)(CC[C@@]5(C)[C@@H]6C[C@](C)(C(=O)O)CC[C@]6(C)CC[C@]45C)[C@@H]2CC[C@@]1(O)OC3 [SALASPERMIC ACID] | 10 | 53 | EC50 [2]: 159 µM; Activity [3]: Active; EC50 [4]: > 212 µM; Activity [5]: inactive; EC50 [6]: > 212 µM; inhibition [7]: 37%; EC50 [8]: 33.8 µM; EC50 [9]: 31.7 µM; inhibition [10]: 4%; EC50 [11]: 100 µg/mL (≈ 212 µM)
C[C@H]1C(=O)CC[C@@H]2[C@]1(C)CC[C@H]1[C@@]2(C)CC[C@@]2(C)[C@@H]3C[C@](C)(CO)CC[C@]3(CO)CC[C@]12C | 11 | 15 | –
C[C@@H]1[C@@]23CC[C@H]4[C@@](C)(CC[C@@]5(C)[C@@H]6C[C@](C)(C(=O)O)CC[C@]6(C)CC[C@]45C)[C@@H]2C[C@@H](O)[C@@]1(O)OC3 | 103 | 64 | –
C[C@H]1C(=O)CC[C@@H]2[C@]1(C)CC[C@H]1[C@@]2(C)CC[C@@]2(C)[C@@H]3C[C@@](C)(CO)CC[C@]3(CO)CC[C@]12C | 13 | 20 | –
C[C@H]1C(=O)CC[C@@H]2[C@]1(C)CC[C@H]1[C@@]2(C)CC[C@@]2(C)[C@@H]3CC(C)(C)CC[C@]3(C)[C@H](O)C[C@]12C | 2 | 8 | –
